Laboratory results: PubChem BioAssay
The source made the active and inactive calls.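 The calls were made as follows, unless noted: active = NADPH fluorescence slope more negative than the mean of all samples by about 3 SD, 99.7% confidence; inactive = the rest.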

Assays:
[1] = inhibitors of TNFa-induced NFkB p65 translocation, primary screen, imaging, HUVEC, MLSMR starter and 10KST1 sets (AID 438;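 active = inhibition above 20% together with a positive visual image hit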;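 also: compound added about 3h40 before a 20 min TNFalpha stimulation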;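 as to inhibition: signal is the nuclear over cytoplasmic p65 intensity ratio per well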); conditions: HUVEC TNFa-induced p65 nuclear translocation; cell count: measured here: nuclei count (cytotoxicity indicator), at 2.08 µM; inhibition: at 2 µM, stronger effect = higher value, 0% TNFa-plus-vehicle, 100% no-TNFa wells
[2] = inhibitors of E-selectin induction by TNFa, primary screen, imaging, HUVEC, immunofluorescence, MLSMR starter and 10KST1 sets (AID 487;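 active = visually confirmed hit in the image check and inhibition above 20%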;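 as to inhibition: signal is fraction of cell area covered by stained E-selectin grains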;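 as to nuclei count: 100% = median nuclei count of all wells on the same plate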); conditions: HUVEC TNFalpha-induced E-selectin immunofluorescence imaging, at 2 µM; inhibition: stronger effect = higher value; nuclei count: measured here: cell number, toxicity
[3] = DUSP6 inhibitors restoring Erk phosphorylation by chemical complementation, primary imaging in DUSP6-transfected HeLa (AID 609;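 active = compounds giving at least 50% inhibition in the cell-based MKP-3 phosphatase rescue imaging test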;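 as to inhibition: phospho-Erk level distribution per well compared with pooled transfected vehicle control wells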); conditions: HeLa MKP-3 transfected, phospho-Erk imaging KS statistic, at 10 µM, cells stimulated with TPA for 15 min
[4] = target: Dual specificity protein phosphatase 6 (Homo sapiens) (UniProt Q16828); assay: as above; conditions: HeLa MKP-3 transfected, phospho-Erk imaging KS statistic; at 10 µM; stronger effect = higher value; cells stimulated with TPA for 15 min
Sequence of Dual specificity protein phosphatase 6 (Homo sapiens) (Q16828 whole entry, looked up): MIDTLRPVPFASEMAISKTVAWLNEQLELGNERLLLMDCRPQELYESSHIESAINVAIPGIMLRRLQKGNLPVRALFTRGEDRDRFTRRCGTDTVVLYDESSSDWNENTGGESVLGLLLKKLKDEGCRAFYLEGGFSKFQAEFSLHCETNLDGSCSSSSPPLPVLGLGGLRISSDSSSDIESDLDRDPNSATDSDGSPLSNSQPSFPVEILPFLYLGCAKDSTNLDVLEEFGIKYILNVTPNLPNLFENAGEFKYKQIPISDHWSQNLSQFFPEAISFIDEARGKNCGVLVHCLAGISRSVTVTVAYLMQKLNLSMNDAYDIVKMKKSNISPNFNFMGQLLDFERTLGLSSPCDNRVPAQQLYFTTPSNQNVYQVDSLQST

[5] = target: Voltage-gated potassium channel subunit beta-2 (Rattus norvegicus) (UniProt P62483); assay: KvBeta enzyme negative modulators, primary screen, biochemical, NADPH fluorescence (AID 622;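 active = fluorescence slope higher than the sample average by over 3 SD, cut at about -0.22 in these data, passing the limit was not always enough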;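 also: slope of raw intensity against log time taken from 70 to 1610 s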); conditions: recombinant KvBeta, 4-cyanobenzaldehyde reduction, at 10 µM, stronger effect = higher value
Sequence of Voltage-gated potassium channel subunit beta-2 (Rattus norvegicus) (P62483 whole entry, looked up): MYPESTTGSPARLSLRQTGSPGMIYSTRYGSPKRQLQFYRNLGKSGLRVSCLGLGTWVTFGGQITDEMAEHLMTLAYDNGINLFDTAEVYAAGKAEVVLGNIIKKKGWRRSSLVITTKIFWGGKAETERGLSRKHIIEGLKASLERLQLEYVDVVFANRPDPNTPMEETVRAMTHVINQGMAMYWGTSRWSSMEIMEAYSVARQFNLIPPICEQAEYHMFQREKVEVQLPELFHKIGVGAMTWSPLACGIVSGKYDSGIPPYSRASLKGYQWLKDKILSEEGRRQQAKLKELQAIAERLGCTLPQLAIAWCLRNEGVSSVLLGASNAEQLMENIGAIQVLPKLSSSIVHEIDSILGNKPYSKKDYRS

[6] = target: Voltage-gated potassium channel subunit beta-2 (Rattus norvegicus) (UniProt P62483); assay: KvBeta positive modulators, primary screen, biochemical, NADPH fluorescence (AID 623); conditions: Recombinant KvBeta, NADPH fluorescence decrease slope, 10 min; at 10 µM; stronger effect = lower value;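 also: fluorescence intensity change per second fitted from 20 to 320 s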
[7] = target: Alpha-2C adrenergic receptor (Homo sapiens) (UniProt P18825); assay: modulators of alpha2C/GIRK thallium flux, primary screen, cell-based, HEK293 alpha2C/GIRK1/2 (AID 624;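 active = fluorescence slope after compound addition differing from the mean of all screened samples at 99.7% confidence, in either direction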;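 also: slope of fluorescence ratio to pre-addition baseline per second over 15 to 24 s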); conditions: thallium flux BTC fluorescence, at 10 µM, actives lie on both sides
Sequence of Alpha-2C adrenergic receptor (Homo sapiens) (P18825 whole entry, looked up): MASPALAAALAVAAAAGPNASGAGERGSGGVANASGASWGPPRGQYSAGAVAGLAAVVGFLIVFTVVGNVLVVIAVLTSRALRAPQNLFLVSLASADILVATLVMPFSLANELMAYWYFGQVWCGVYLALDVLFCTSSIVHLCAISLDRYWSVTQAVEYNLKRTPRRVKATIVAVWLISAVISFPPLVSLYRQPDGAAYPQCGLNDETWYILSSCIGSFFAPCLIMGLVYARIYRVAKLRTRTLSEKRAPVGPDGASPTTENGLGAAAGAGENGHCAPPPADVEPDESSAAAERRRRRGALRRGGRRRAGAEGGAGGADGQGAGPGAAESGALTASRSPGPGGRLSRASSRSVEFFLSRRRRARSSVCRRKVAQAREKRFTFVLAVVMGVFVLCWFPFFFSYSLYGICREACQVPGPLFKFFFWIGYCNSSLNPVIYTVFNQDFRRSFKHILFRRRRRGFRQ

[8] = inhibitors of larval lipid processing in zebrafish, primary screen, whole organism, PED6 fluorescence, gall bladder and intestine (AID 686;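 active = a full or partial loss of lipid-probe fluorescence in the fish gall bladder, intestine or both, judged by eye; inactive = no fluorescence loss, or compound toxic to the fish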;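 also: larvae 5 to 7 days old with five fish per well; signal comes from phospholipase A2 cleavage of quenched PED6 carried via bile; overnight exposure to compound and PED6 before scoring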); conditions: Zebrafish larvae PED6 lipid processing, fluorescence scoring; screened at 20 µM (by protocol)
In short: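 Test system – live zebrafish larvae aged 5-7 days, whole organism · Buffer or medium – E3 fish medium · Reagent – quenched phospholipase substrate PED6, 100 nM final, ingested by larvae · Doses – 20 µM single dose · Incubation – overnight compound and PED6 incubation · Technique – visual fluorescence microscopy scoring of gall bladder, gut · Read-out basis – visual per-well fluorescence inhibition score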

[9] = inhibitors of Chlamydomonas gravitaxis, primary screen, whole organism, Chlamydomonas reinhardtii, WT vs cilia-less mutant, absorbance, 96-well (AID 463189;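 active = inhibition at or above 50% relative to wild type and mutant plate controls; inactive = inhibition below 50%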;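 also: 0% = wild type cc124 cells in DMSO and 100% = ciliumless bld1 mutant cells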); conditions: OD600 absorbance, 2 days, at 10 µM, stronger effect = higher value
[10] = measured here: cell density z-score
[11] = measured here: nuclear c-Myc green intensity z-score
[12] = measured here: nuclear pErk red intensity z-score, stronger effect = higher value

SMILES | cell count [1] | inhibition [1] | inhibition [2] | nuclei count [2] | z-score [3, 10] | z-score [3, 11] | z-score [3, 12] | inhibition [4] | fluorescence slope [5] | NADPH fluorescence slope [6] | slope [7] | outcome [8] | inhibition [9]
O=C(Nc1nc(NC(=O)c2ccco2)n(-c2ccccc2)n1)c1ccccc1 | 339 | -8.5% (inactive) | -1.3% (inactive) | 157% | 0.978 | -0.403 | -0.743 | -7.01% (inactive) | -0.452 (inactive) | -0.000125 (inactive) | 0.00175 (inactive) | inactive; toxic | 1.31% (inactive)
CC1(C)Cc2c(C#N)c(NCCN3CCOCC3)nc(-c3ccco3)c2CO1 | 579 | -8.4% (inactive) | -62.4% (inactive) | 149% | 0.114 | 1.74 | -1.62 | 26.5% (inactive) | -0.295 (inactive) | -3e-06 (inactive) | 0.00581 (inactive) | inactive | 34% (inactive)
CCOC(=O)C1=C(C(C)=O)C(c2cccnc2)C(C#N)=C(N)O1 (stereo unspecified) | 548 | -5.1% (inactive) | -109% (inactive) | 228% | 0.844 | -1.11 | -0.0919 | 6.04% (inactive) | -0.369 (inactive) | -1e-05 (inactive) | 0.00521 (inactive) | inactive | 12.1% (inactive)
CCOC(=O)COc1nc(N(C)C)nc(N(C)C)n1 | 634 | -15% (inactive) | -349% (inactive) | 183% | 0.237 | 0.0213 | 0.713 | 7.48% (inactive) | -0.492 (inactive) | -0.000101 (inactive) | 0.00583 (inactive) | inactive | -0.47% (inactive)
CC(C)(C)OC(=O)NCCC(=O)Oc1ccc2ccc(=O)oc2c1 | 499 | -1.3% (inactive) | -209% (inactive) | 185% | 0.0263 | 0.375 | 0.541 | -11% (inactive) | -0.362 (inactive) | -2.1e-05 (inactive) | 0.00495 (inactive) | inactive | 16.5% (inactive)
Cc1cc(C)n(C(=O)CN2C(=O)CCC2=O)n1 | 406 | -19% (inactive) | -169% (inactive) | 155% | -0.373 | -0.831 | -0.956 | -5.62% (inactive) | -0.249 (inactive) | 1.9e-05 (inactive) | 0.00506 (inactive) | inactive | 17.3% (inactive)
Cc1ccc2[nH]c3c(c2c1)CN(C(=O)CN1CCN(c2ccccn2)CC1)CC3 | 563 | -9% (inactive) | -69.3% (inactive) | 144% | -1.22 | -0.583 | -0.448 | 4.72% (inactive) | -0.453 (inactive) | -0.000143 (inactive) | 0.00579 (inactive) | inactive | 10.4% (inactive)
COc1cc(=O)n2c(-c3ccccc3)csc2n1 | 628 | 0% (inactive) | -58.9% (inactive) | 153% | -1.46 | 1.4 | 0.777 | 13.2% (inactive) | -0.465 (inactive) | -0.000258 (inactive) | 0.00547 (inactive) | inactive | 5.32% (inactive)
Cc1nn2c(-c3ccc(Cl)cc3)nnc2s1 | 551 | -6.5% (inactive) | -65.8% (inactive) | 86.3% | -0.293 | -0.329 | 0.206 | -6.06% (inactive) | -0.421 (inactive) | -1.1e-05 (inactive) | 0.00662 (inactive) | inactive | 17.4% (inactive)
CC1(C)Cc2c(sc3[nH]c(=S)n(Cc4ccco4)c(=O)c23)CO1 | 541 | -15.5% (inactive) | -74.4% (inactive) | 117% | -0.898 | -0.375 | -0.762 | -2.69% (inactive) | -0.361 (inactive) | 2.2e-05 (inactive) | 0.0124 (active) | inactive | -12.6% (inactive)
O=C(CNC1=NCCC1)c1ccc2c(c1)OCCO2 | 488 | -10.2% (inactive) | -73% (inactive) | 161% | -0.692 | -1.12 | -0.547 | 28.6% (inactive) | -0.485 (inactive) | -0.000113 (inactive) | 0.006 (inactive) | inactive | -8.59% (inactive)
OC1CN=C2Sc3ccccc3N2C1 (stereo unspecified) | 530 | 13.2% (inactive) | -227% (inactive) | 188% | -0.279 | 0.975 | 0.81 | -7.28% (inactive) | -0.378 (inactive) | -1.8e-05 (inactive) | 0.00473 (inactive) | inactive | -4.68% (inactive)
Cc1ccc2c(c1)C(CCN)C(=O)N2Cc1ccccc1 (stereo unspecified) | 622 | -12.2% (inactive) | -11.3% (inactive) | 154% | 0.106 | 0.432 | 0.437 | -15% (inactive) | -0.424 (inactive) | -3.4e-05 (inactive) | 0.00511 (inactive) | inactive | 9.26% (inactive)
Cc1ccc(SCc2c(C#N)c3ccccc3n2C)cc1 | 288 | -2.4% (inactive) | -79.2% (inactive) | 129% | -1.74 | 2.02 | 0.448 | 12.3% (inactive) | -0.445 (inactive) | -0.000146 (inactive) | 0.00992 (active) | inactive | 16.9% (inactive)
COc1cccc(C2=CC(c3ccccc3)n3ncnc3N2)c1 (stereo unspecified) | 565 | 3.2% (inactive) | 36.2% (inactive) | 163% | -0.222 | -0.0591 | 0.0878 | -8.76% (inactive) | -0.0434 (active) | -2e-07 (inactive) | 0.00478 (inactive) | inactive | 10.9% (inactive)
O=C1[C@@H]2[C@H](C(=O)N1O)[C@H]1C=C[C@@H]2C1 | 468 | -1% (inactive) | -174% (inactive) | 209% | -1.39 | 1.02 | 0.777 | 1.04% (inactive) | -0.392 (inactive) | -1.7e-05 (inactive) | 0.00509 (inactive) | inactive | 2.48% (inactive)
CCOC(=O)CSc1nc2ccccc2c(=O)n1C | 636 | -9.5% (inactive) | -24.4% (inactive) | 170% | -0.479 | 1.67 | 1.83 | -5.89% (inactive) | -0.523 (inactive) | -3.8e-05 (inactive) | 0.00573 (inactive) | inactive | -11.1% (inactive)
O=CNC(=O)c1ccccc1C(=O)O | 545 | -5.9% (inactive) | -60.7% (inactive) | 162% | 1.01 | -0.571 | -1.1 | 11.9% (inactive) | -0.522 (inactive) | -2.4e-05 (inactive) | 0.00526 (inactive) | inactive | 28.5% (inactive)
CC(=O)c1cc(C#N)c(SCC(=O)C(C)(C)C)nc1C | 620 | -22.5% (inactive) | 43.4% (inactive) | 103% | -0.699 | -0.489 | -0.711 | -3.95% (inactive) | -0.462 (inactive) | -1.9e-05 (inactive) | 0.00715 (inactive) | inactive | 42.5% (inactive)
CCSc1nnc(N(CCC(=O)O)CCC(=O)O)s1 | 371 | -10.5% (inactive) | -116% (inactive) | 155% | 0.0345 | 0.0362 | -1.04 | 7.48% (inactive) | -0.422 (inactive) | -2.2e-05 (inactive) | 0.00562 (inactive) | inactive | -5.02% (inactive)
CCOC(=O)CSc1nc(NC#N)nc(N(CC)CC)n1 | 650 | -7.6% (inactive) | -42.9% (inactive) | 165% | -0.121 | -0.374 | -1.34 | 13.2% (inactive) | -0.51 (inactive) | -9.5e-05 (inactive) | 0.0053 (inactive) | inactive | -12.7% (inactive)
COc1cc(C)nc(Oc2ccc(OCCOc3ccc(C)cc3)nn2)n1 | 440 | -2.4% (inactive) | -191% (inactive) | 163% | 0.149 | -0.102 | 0.972 | 2.46% (inactive) | -0.415 (inactive) | -3.1e-05 (inactive) | 0.00505 (inactive) | inactive | 3.2% (inactive)
CCCCOc1ccc(CN(C)c2ncnc(N)n2)cc1 | 657 | -1.7% (inactive) | -51.5% (inactive) | 180% | -0.491 | 0.207 | -0.506 | 5.57% (inactive) | -0.503 (inactive) | -0.00011 (inactive) | 0.00652 (inactive) | inactive | 29.8% (inactive)
O=C(Nc1ccc2c(c1)OCO2)c1cc2n(n1)C(C(F)(F)F)CC(c1ccccc1)N2 (stereo unspecified) | 415 | -5.8% (inactive) | 33.8% (inactive) | 65.6% | -0.336 | 0.972 | -0.0303 | 7.48% (inactive) | -0.544 (inactive) | -7.9e-05 (inactive) | 0.00462 (inactive) | inactive | -16.3% (inactive)
O=C(C1=C(O)C(=O)N(CCN2CCOCC2)C1c1cccnc1)c1cc2ccccc2o1 (stereo unspecified) | 451 | 4.1% (inactive) | -45.7% (inactive) | 168% | -0.44 | 2.22 | 0.434 | 15% (inactive) | -0.41 (inactive) | -6.5e-05 (inactive) | 0.00612 (inactive) | inactive | -5.22% (inactive)
CCOC(=O)c1cc(C)n(-c2ccc(OC)c(OC)c2)c1C | 530 | -8.1% (inactive) | -25.1% (inactive) | 122% | 1.68 | -2.38 | -0.201 | 5.57% (inactive) | -0.516 (inactive) | -0.000114 (inactive) | 0.00418 (inactive) | inactive | -0.885% (inactive)
Cc1onc(-c2ccccc2Cl)c1C(=O)N1CCN(c2nc3ccccc3s2)CC1 | 340 | -8.1% (inactive) | -48.8% (inactive) | 168% | 1.76 | -0.608 | -1.2 | 25.4% (inactive) | -0.417 (inactive) | -0.000136 (inactive) | 0.00481 (inactive) | inactive | 13% (inactive)
